What was measured:
[1] = molecular target: Tyrosine-protein kinase ZAP-70 (Homo sapiens) (UniProt P43403); assay: Inhibition of ZAP70 at 3 uM
[2] = molecular target: Epidermal growth factor receptor (Homo sapiens) (UniProt P04626+P00533+Q15303+P21860); assay: Inhibition of EGFR E746-A750del mutant at 3 uM; assay type: protein assay
[3] = molecular target: LIM domain kinase 2 (Homo sapiens) (UniProt P53671); assay: Inhibition of LIMK2 at 3 uM
[4] = molecular target: Beta-2 adrenergic receptor (Homo sapiens) (UniProt P07550); assay: Inhibition of human adrenergic beta2 receptor at 3 uM
Summary of the method: (§1)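 Counter-screen binding/enzyme panel at single 3 μM, n=2; results as percent inhibition. Species per target as listed (rat NMDA, GABAA sites; human receptors, transporters; rabbit ACE).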

[5] = molecular target: Mast/stem cell growth factor receptor Kit (Homo sapiens) (UniProt P10721); assay: Inhibition of KIT at 3 uM
[6] = molecular target: MAP/microtubule affinity-regulating kinase 4 (Homo sapiens) (UniProt Q96L34); assay: Inhibition of MARK4 at 3 uM
[7] = tested on: Epidermal growth factor receptor (Homo sapiens), P00533 [L858R]; assay: Inhibition of EGFR L858R mutant at 3 uM; assay type: protein assay
Chain of Epidermal growth factor receptor (Homo sapiens), P00533 [L858R] (P00533 whole entry L858R): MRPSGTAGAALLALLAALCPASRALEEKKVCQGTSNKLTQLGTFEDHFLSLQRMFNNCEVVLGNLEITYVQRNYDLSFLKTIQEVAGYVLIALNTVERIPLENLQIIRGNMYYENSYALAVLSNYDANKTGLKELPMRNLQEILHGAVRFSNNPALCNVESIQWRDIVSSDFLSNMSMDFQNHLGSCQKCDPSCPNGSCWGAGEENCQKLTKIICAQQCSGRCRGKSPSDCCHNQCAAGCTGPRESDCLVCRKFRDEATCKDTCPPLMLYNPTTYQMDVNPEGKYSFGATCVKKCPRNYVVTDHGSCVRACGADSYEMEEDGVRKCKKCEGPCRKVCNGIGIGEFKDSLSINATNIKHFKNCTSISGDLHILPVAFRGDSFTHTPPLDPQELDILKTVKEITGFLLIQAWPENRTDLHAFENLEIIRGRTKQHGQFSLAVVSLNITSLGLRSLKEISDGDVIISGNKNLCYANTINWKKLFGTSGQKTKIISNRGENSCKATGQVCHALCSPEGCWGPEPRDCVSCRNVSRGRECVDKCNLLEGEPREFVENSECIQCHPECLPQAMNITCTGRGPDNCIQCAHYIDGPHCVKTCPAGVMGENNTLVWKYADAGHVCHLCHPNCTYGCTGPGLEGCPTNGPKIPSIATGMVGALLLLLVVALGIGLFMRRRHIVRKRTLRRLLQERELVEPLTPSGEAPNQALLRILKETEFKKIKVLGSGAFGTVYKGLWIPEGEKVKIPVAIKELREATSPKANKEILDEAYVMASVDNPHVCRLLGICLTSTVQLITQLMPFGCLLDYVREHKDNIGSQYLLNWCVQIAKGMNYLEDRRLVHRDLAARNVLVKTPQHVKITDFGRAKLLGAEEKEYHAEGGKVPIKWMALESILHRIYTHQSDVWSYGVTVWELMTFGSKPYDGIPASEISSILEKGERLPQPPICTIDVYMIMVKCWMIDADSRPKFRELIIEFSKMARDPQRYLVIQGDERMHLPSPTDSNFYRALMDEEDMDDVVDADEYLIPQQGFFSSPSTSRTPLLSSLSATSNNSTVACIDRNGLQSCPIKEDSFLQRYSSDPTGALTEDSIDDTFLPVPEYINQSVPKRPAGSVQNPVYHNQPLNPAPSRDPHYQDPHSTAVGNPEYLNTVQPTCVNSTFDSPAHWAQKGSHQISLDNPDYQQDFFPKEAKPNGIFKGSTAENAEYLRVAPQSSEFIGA
Summary of the method: (§2)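 Single-concentration kinase panel scoring: each value is the percentage of enzyme activity remaining relative to a DMSO-only control. An activity statistically indistinct from DMSO control was scored "no hit".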

[8] = molecular target: T1, CYP1A2 (Homo sapiens, UniProt P05177); assay: Inhibition of human CYP1A2 at 10 uM; assay type: ADME
T1 sequence (P05177 whole entry): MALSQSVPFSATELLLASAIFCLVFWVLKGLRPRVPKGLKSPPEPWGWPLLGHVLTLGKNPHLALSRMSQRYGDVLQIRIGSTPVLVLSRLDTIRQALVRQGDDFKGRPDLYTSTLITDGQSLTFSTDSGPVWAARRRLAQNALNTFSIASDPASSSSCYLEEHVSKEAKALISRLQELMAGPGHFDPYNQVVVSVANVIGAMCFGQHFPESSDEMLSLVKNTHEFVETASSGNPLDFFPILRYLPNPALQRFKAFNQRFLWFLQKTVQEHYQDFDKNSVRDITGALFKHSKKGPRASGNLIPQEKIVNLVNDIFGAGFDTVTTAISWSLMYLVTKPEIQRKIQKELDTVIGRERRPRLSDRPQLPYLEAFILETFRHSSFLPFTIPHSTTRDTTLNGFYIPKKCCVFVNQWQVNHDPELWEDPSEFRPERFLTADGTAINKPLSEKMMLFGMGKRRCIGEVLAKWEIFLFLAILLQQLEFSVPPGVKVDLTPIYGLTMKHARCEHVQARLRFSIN

[9] = molecular target: Glycogen synthase kinase-3 alpha (Homo sapiens) (UniProt P49840); assay: Inhibition of GSK3A at 3 uM
[10] = molecular target: Mitogen-activated protein kinase 10 (Homo sapiens) (UniProt P53779); assay: Inhibition of JNK3 at 3 uM
Chain of Mitogen-activated protein kinase 10 (Homo sapiens) (P53779 whole entry): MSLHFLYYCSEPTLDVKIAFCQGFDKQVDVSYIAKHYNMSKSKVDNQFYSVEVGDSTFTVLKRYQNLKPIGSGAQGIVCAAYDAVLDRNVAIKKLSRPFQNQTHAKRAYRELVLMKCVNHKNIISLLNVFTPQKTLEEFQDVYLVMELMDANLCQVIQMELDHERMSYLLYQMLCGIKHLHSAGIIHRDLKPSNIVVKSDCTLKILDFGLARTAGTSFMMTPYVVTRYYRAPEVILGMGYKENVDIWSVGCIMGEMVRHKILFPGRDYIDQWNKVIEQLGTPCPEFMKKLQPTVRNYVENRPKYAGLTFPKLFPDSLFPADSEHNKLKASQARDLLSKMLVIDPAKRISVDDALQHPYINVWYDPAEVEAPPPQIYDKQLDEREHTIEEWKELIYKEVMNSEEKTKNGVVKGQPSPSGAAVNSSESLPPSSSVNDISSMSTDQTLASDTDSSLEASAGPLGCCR

[11] = molecular target: Serine/threonine-protein kinase D2 (Homo sapiens) (UniProt Q9BZL6); assay: Inhibition of PRKD2 at 3 uM
[12] = molecular target: Protein kinase C theta type (Homo sapiens) (UniProt Q04759); assay: Inhibition of PRKCQ at 3 uM
[13] = species on record: Homo sapiens; conditions: 3 uM
[14] = molecular target: Serine/threonine-protein kinase PAK 4 (Homo sapiens) (UniProt O96013); assay: Inhibition of PAK4 at 3 uM
[15] = molecular target: Receptor tyrosine-protein kinase erbB-2 (Homo sapiens) (UniProt P04626); assay: Inhibition of ERBB2 at 3 uM; summary of the method: as §2
[16] = molecular target: Serine/threonine-protein kinase PLK4 (Homo sapiens) (UniProt O00444); assay: Inhibition of PLK4 at 3 uM
[17] = molecular target: Cyclin-dependent kinase 16 (Homo sapiens) (UniProt Q00536); assay: Inhibition of PCTK1 at 3 uM
[18] = molecular target: Serine/threonine-protein kinase LATS1 (Homo sapiens) (UniProt O95835); assay: Inhibition of LATS1 at 3 uM
[19] = tested on: Epidermal growth factor receptor (Homo sapiens), P00533 [G719C]; assay: Inhibition of EGFR G719C mutant at 3 uM; assay type: protein assay
[20] = molecular target: CYP2D6 (Homo sapiens, UniProt P10635); assay: Inhibition of human CYP2D6 at 10 uM; assay type: ADME
Chain of CYP2D6 (P10635 whole entry): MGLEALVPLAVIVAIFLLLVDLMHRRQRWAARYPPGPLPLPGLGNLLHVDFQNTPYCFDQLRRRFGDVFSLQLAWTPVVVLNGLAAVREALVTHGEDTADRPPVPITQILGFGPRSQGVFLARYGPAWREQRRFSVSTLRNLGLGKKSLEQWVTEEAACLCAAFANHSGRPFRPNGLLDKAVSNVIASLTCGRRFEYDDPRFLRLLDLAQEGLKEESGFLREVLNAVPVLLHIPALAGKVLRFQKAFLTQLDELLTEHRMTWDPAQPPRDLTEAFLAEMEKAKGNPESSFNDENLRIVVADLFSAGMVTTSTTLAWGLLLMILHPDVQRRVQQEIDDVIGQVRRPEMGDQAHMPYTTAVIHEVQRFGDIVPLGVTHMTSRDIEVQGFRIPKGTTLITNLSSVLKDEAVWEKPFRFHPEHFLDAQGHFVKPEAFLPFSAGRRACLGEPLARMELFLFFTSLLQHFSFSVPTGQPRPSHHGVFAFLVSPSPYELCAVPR

[21] = molecular target: Serine/threonine-protein kinase 33 (Homo sapiens) (UniProt Q9BYT3); assay: Inhibition of STK33 at 3 uM
[22] = molecular target: Dual specificity protein kinase CLK2 (Homo sapiens) (UniProt P49760); assay: Inhibition of CLK2 at 3 uM
[23] = molecular target: Mitogen-activated protein kinase kinase kinase kinase 3 (Homo sapiens) (UniProt Q8IVH8); assay: Inhibition of MAP4K3 at 3 uM
[24] = molecular target: Dual specificity mitogen-activated protein kinase kinase 2 (Homo sapiens) (UniProt P36507); assay: Inhibition of MEK2 at 3 uM
Chain of Dual specificity mitogen-activated protein kinase kinase 2 (Homo sapiens) (P36507 whole entry): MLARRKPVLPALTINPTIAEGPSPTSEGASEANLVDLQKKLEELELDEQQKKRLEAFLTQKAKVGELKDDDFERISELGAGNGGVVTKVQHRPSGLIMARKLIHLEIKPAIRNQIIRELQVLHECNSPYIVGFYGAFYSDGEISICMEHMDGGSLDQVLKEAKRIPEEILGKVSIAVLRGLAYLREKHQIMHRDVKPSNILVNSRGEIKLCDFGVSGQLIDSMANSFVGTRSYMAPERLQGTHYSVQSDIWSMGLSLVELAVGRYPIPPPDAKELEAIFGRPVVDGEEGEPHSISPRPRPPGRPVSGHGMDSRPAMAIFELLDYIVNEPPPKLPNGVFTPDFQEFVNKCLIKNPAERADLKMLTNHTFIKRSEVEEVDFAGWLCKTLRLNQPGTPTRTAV

[25] = molecular target: MAP/microtubule affinity-regulating kinase 3 (Homo sapiens) (UniProt P27448); assay: Inhibition of MARK3 at 3 uM
[26] = molecular target: Tyrosine-protein kinase TXK (Homo sapiens) (UniProt P42681); assay: Inhibition of TXK at 3 uM
[27] = molecular target: Testis-specific serine/threonine-protein kinase 1 (Homo sapiens) (UniProt Q9BXA7); assay: Inhibition of TSSK1 at 3 uM
[28] = molecular target: Activin receptor type-1 (Homo sapiens) (UniProt Q04771); assay: Inhibition of ACVR1 at 3 uM
[29] = molecular target: Calcium/calmodulin-dependent protein kinase type IV (Homo sapiens) (UniProt Q16566); assay: Inhibition of CAMK4 at 3 uM
[30] = molecular target: Calcium/calmodulin-dependent protein kinase type II subunit beta (Homo sapiens) (UniProt Q13554); assay: Inhibition of CAMK2B at 3 uM
[31] = species on record: Oryctolagus cuniculus; conditions: 3 uM
[32] = molecular target: Calcium/calmodulin-dependent protein kinase type 1 (Homo sapiens) (UniProt Q14012); assay: Inhibition of CAMK1 at 3 uM
Chain of Calcium/calmodulin-dependent protein kinase type 1 (Homo sapiens) (Q14012 whole entry, looked up): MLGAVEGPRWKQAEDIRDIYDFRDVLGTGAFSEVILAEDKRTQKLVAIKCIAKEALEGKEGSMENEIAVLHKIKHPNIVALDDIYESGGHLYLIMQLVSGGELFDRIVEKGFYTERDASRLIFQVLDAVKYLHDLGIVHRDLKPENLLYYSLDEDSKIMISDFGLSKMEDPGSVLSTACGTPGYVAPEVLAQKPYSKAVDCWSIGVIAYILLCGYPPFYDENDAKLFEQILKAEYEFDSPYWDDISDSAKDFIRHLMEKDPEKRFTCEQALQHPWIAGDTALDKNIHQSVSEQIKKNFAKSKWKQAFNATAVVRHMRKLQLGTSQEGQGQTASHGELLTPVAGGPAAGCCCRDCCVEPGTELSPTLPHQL

[33] = molecular target: Pyroglutamylated RF-amide peptide receptor (Homo sapiens) (UniProt Q96P65); assay: Inhibition of human GPR103 at 3 uM; summary of the method: as §1
[34] = molecular target: Hepatocyte growth factor receptor (Homo sapiens) (UniProt P08581); assay: Inhibition of MET at 3 uM
[35] = molecular target: Serine/threonine-protein kinase tousled-like 2 (Homo sapiens) (UniProt Q86UE8); assay: Inhibition of TLK2 at 3 uM
[36] = molecular target: 5'-AMP-activated protein kinase catalytic subunit alpha-2 (Homo sapiens) (UniProt P54646); assay: Inhibition of AMPKalpha2 at 3 uM
Chain of 5'-AMP-activated protein kinase catalytic subunit alpha-2 (Homo sapiens) (P54646 whole entry, looked up): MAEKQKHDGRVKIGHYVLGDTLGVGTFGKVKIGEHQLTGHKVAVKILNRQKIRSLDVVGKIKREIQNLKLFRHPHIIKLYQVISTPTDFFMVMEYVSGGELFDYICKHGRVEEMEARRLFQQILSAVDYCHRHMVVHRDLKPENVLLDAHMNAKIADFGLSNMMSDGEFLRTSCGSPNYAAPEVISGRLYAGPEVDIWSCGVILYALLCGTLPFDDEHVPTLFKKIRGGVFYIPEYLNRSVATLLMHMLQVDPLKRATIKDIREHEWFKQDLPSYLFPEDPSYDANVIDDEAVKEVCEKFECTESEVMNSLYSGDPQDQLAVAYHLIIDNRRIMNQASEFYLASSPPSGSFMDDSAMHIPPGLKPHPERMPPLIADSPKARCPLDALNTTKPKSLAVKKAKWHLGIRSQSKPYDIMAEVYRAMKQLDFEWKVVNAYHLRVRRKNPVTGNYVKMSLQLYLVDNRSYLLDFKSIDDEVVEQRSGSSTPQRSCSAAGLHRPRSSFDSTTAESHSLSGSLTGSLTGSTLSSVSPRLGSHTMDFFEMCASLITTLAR

[37] = molecular target: Ephrin type-A receptor 5 (Homo sapiens) (UniProt P54756); assay: Inhibition of EPHA5 at 3 uM; summary of the method: as §2
[38] = molecular target: Calcium/calmodulin-dependent protein kinase type 1D (Homo sapiens) (UniProt Q8IU85); assay: Inhibition of CAMK1D at 3 uM

Chain of LIM domain kinase 2 (Homo sapiens) (P53671 whole entry, looked up, the tested form may be a part): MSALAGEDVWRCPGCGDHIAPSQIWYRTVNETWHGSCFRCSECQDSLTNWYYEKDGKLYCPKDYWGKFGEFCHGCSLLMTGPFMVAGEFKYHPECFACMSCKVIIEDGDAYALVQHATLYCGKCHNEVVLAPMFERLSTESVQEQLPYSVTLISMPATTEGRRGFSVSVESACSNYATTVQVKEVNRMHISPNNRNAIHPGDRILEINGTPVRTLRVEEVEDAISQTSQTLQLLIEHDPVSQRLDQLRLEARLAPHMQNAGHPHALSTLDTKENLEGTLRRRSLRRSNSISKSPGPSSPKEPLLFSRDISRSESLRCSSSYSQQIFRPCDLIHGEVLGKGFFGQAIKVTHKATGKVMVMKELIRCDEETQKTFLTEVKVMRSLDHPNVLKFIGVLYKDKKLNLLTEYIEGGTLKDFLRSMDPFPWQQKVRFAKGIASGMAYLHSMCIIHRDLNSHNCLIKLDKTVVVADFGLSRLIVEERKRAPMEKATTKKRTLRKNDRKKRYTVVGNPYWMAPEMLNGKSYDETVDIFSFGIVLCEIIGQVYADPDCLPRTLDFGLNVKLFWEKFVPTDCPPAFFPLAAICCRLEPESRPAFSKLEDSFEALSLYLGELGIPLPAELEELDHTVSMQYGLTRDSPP
Chain of Tyrosine-protein kinase ZAP-70 (Homo sapiens) (P43403 whole entry): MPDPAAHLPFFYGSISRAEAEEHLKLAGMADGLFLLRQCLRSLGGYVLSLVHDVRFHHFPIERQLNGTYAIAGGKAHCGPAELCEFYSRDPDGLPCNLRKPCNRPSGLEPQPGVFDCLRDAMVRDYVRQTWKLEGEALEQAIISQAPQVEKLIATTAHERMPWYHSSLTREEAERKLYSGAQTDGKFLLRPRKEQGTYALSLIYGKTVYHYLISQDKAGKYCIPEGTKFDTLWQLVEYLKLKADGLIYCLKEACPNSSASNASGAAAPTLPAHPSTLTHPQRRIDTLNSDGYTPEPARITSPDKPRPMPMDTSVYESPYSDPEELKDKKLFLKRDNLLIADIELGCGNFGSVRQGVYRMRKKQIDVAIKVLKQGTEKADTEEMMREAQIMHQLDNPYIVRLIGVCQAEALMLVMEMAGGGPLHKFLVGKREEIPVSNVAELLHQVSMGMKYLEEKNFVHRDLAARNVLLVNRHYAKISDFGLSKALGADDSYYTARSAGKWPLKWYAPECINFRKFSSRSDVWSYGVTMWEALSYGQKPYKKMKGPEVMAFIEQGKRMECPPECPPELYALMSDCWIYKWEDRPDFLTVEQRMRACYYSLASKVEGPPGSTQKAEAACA

CN(C)CCOc1cc(-c2cn[nH]c2)ccc1NC(=O)C1COc2ccccc2O1 (stereo not drawn) [SR-3677]
70%: inhibition [22]
46%: inhibition at 10 µM [8]
25%: inhibition [33]
19%: inhibition [4]
75%: inhibition at 10 µM [20]
< 10%: inhibition [1] | inhibition [2] | inhibition [3] | inhibition [5] | inhibition [6] | inhibition [7] | inhibition [9] | inhibition [10] | inhibition [11] | inhibition [12] | inhibition [14] | inhibition [15] | inhibition [16] | inhibition [17] | inhibition [18] | inhibition [19] | inhibition [21] | inhibition [23] | inhibition [24] | inhibition [25] | inhibition [26] | inhibition [27] | inhibition [28] | inhibition [29] | inhibition [30] | inhibition [32] | inhibition [34] | inhibition [35] | inhibition [36] | inhibition [37] | inhibition [38]
4%: inhibition [13] | inhibition [31]

From ChEMBL document CHEMBL1142492 (J Med Chem, 2008)
